High-throughput results as filed in PubChem.
STAT1 activator = activators of IFN-gamma induced STAT1 signaling. NIH 3T3 STAT1-luciferase reporter, luminescence; 100% = IFN-gamma alone, no compound. activation (% of control), % at 5.5 µM. 200,000 compounds, 2.6% hits. AID 932;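 active = activation above the screen-wide mean activation plus 3 SD, cut at about 130% in these data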;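 note: raw ratio to IFN-gamma control signal so 100% means no change and 0% no light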
STAT3 inh = reduces IL-6 driven STAT3 reporter signal | AID 862 | 190,000 compounds, 0.89% hits | inhibition, % at 5.5 µM | U3A cells, IL-6 STAT3-luciferase reporter, luminescence; host cell line lacks STAT1;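 active = inhibition above the mean inhibition across all screened compounds plus 3 SD, cut at about 44% in these data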;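 note: 0% = DMSO only wells and 100% = 100 µM nifuroxazide control wells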
APP 5'UTR act = APP 5'UTR luciferase reporter activation; SH-SY5Y APP 5'UTR luciferase reporter, luminescence; zero percent = DMSO vehicle wells; activation, % at 2 µM; 190,000 compounds, 1% hits; AID 1276;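 active = activation above a set limit, based on mean plus 3 SD of controls, cut at about 140% in these data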
STAT3 activator = STAT3 signaling activation | U3A cells, IL-6 STAT3-luciferase reporter, luminescence; 100% = signal with IL-6 EC80 alone | activation (% of control), % at 5.6 µM | 190,000 compounds, 0.91% hits | AID 871;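 active = activation above the screen-wide mean of compound activation plus 3 SD, cut at about 130% in these data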;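 note: 0% = background luminescence of wells with medium and substrate only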
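system = STAT3-luciferase reporter U3A cells | reagent = IL-6 stimulus at 33 ng/mL final | timing = 1 h compound pre-exposure, 6 h IL-6 stimulation, 37 °C | measured by = luminescence | evaluation = % activation versus median of IL-6-stimulated wells | control set = IL-6-only wells as 100% reference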
NF-kB neuron act = raises NF-kB expression in human neuronal cells; 190,000 compounds, 1.6% hits; NF-kB reporter expression; hits give high values; fold change at 12.5 µM; in the data active = fold change above about 3.3
STAT1 inh = STAT1 signaling inhibition | inhibition, % at 5.5 µM | AID 920 | NIH 3T3 STAT1-luciferase reporter, IFN-gamma, luminescence | 200,000 compounds, 0.35% hits;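 active = inhibition above a set limit, the mean inhibition across all tested compounds plus 3 SD, cut at about 34% in these data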;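 note: 0% = IFN-gamma with DMSO and 100% = IFN-gamma with 300 µM nifuroxazide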
Active calls of the source: *; . = no result given. Shown are actives, neighbours in structure and some others; about 4.9% of the full set was active somewhere.

SMILES	STAT1 activator	STAT3 inh	APP 5'UTR act	STAT3 activator	NF-kB neuron act	STAT1 inh
CN(C)CCNC(=S)Nc1ccc(F)c(F)c1F	108.9	2.9	-5.5	106.0	1.03	-9.4
CC1CCN(C(=O)c2cc(-c3ccccc3O)on2)CC1	113.4	12.1	133.8	94.3	7.28*	-14.9
COCCNC(=O)c1cc2cc(Cl)cc(Cl)c2oc1=O	103.0	-3.8	-28.6	106.5	1.54	-3.6
COc1nc(C)nc2c1sc1nc3c(cc12)COC(C)(C)C3	136.8*	9.5	55.0	96.8	2.58	-39.7
CC(C)(C)c1ccc(OCc2cnc(Cl)s2)cc1	121.1	-3.4	54.9	108.8	1.78	-25.5
CC1CCN(c2ncnc3ccccc23)CC1	95.6	31.3	-12.5	75.7	0.76	4.7
O=C1c2ccccc2C(=O)N1CCCCN(C(=O)c1cc([N+](=O)[O-])ccc1Cl)c1ccc(Cl)cc1	100.6	-0.9	0.7	98.6	0.49	-0.6
Cc1cc2c(N=NC(=O)CCc3ccccc3)c(O)[nH]c2cc1Br	97.5	-6.6	-9.1	103.2	1.36	2.8
O=C(N=Nc1c(O)[nH]c2ccccc12)c1cc(NS(=O)(=O)c2cccs2)cc(NS(=O)(=O)c2cccs2)c1	103.5	-21.7	-0.9	125.2	1.04	-5.3
CC(C)(C)c1ccc(C(=O)Nc2ccc(CC(=O)O)cc2)o1	50.4	82.8*	.	30.8	0.38	53.8*
O=C(COC(=O)c1ccc[nH]c1=O)c1ccc(Cl)s1	104.0	-2.3	7.7	104.3	1.02	-4.4
Cn1c(=O)n(C)c2cc(/C=N/NC(=O)c3ccncc3)ccc21	95.3	6.7	17.9	96.2	1.01	4.5
CSc1ccc(/C=C/C(=O)Nc2ccccc2)cc1	49.8	79.2*	210.3*	36.5	6.28*	53.3*
COC(=O)c1ccc2c(=O)n(CCCCCC(=O)NC(C)C)c(=O)[nH]c2c1	103.9	6.7	7.3	97.3	1.02	-5.5
COc1ccc(/C(N)=N/OC(=O)c2cccc([N+](=O)[O-])c2C)cc1OC	111.6	22.5	-0.4	83.7	1.28	-12.7
COc1ccc(C2(C)NC(=O)N(CC(=O)Nc3ccc(-c4nc5ccc(C)cc5s4)cc3)C2=O)cc1 (configuration not stated)	143.8*	19.3	171.0*	87.3	.	-51.0
O=C(Cn1cnc2ccccc2c1=O)Nc1ccc2c(c1)OCCO2	130.5*	-0.5	94.0	106.7	1.12	-33.4
O=C(N/N=C/c1ccc[nH]1)c1ccc(COc2cccc3cccnc23)cc1	113.9	70.2*	-46.1	42.0	.	-14.6
COc1ncnc2c1oc1ccccc12	146.1*	-13.2	99.5	113.3	3.33*	-52.4
O=C(O)c1ccc(Nc2nc(-c3cc4ccccc4oc3=O)cs2)cc1O	110.5	-4.9	-5.0	103.7	0.66	-11.1
O=C(O)C1Cc2ccccc2CN1C(=O)CCl (configuration not stated)	113.6	-5.9	-9.1	106.0	1.15	-16.2
COc1ccc(S(=O)(=O)NC(CC(=O)NCCc2ccc(OC)c(OC)c2)C(C)C)cc1 (configuration not stated)	96.7	17.5	3.7	90.6	1.27	1.6
O=C(NCc1ccc(F)cc1)C(=O)Nc1nc(C23CC4CC(CC(C4)C2)C3)cs1	101.7	-3.4	6.0	100.7	1.47	0.6
CNc1oc(-c2ccc(Cl)cc2)nc1C#N	132.3*	11.4	33.6	92.2	2.32	-35.3
Cc1cc(C)nc(-n2nc(C)c(Sc3ccc(F)cc3)c2N)n1	130.7*	-28.0	165.4*	124.7	3.04	-33.1
SMILES	STAT1 activator	STAT3 inh	APP 5'UTR act	STAT3 activator	NF-kB neuron act	STAT1 inh
Cc1cc(C(=O)NNC(=S)NC(C)c2ccccc2)c2ccccc2n1 (configuration not stated)	95.6	5.6	.	100.4	0.91	4.8
CC1=CC(=C2C(=O)c3ccccc3C2=O)C=C(C)O1	124.1	14.8	11.3	89.4	2.37	-26.3
CC[C@H](C)[C@H](NC(N)=O)C(=O)Nc1ccccc1F	101.9	2.2	24.2	100.0	1.03	-2.6
Fc1ccc(-c2cn3cc(C(F)(F)F)cc(Cl)c3n2)cc1	139.0*	-74.8	167.9*	174.3*	7.29*	-43.4
C=CCn1c(C)cc(C(=O)CN2NS(=O)(=O)c3ccccc3C2=O)c1C	142.8*	-2.0	-84.6	103.0	1.21	-47.4
Cc1cccc(C2c3[nH]c4ccccc4c3CCN2C(=O)CN2CCOC2=O)n1 (configuration not stated)	93.4	-37.4	1.4	134.1*	0.98	5.3
Cc1cnc(NC(=O)CSc2nnc(-c3ccccc3)o2)s1	128.7*	-2.8	112.9	106.3	2.48	-31.0
COc1ccc(-n2c(-c3ccc(Br)cc3)nc(=S)c3c2CCCC3)cc1	106.1	-4.4	-7.5	103.3	0.89	-6.8
Cn1c(O)c(N=NC(=O)c2ccccc2O)c2ccccc21	129.5*	-23.7	216.1*	124.7	3.15	-33.8
Cc1cc(NC(=O)c2ccc(-c3ccccc3F)o2)no1	143.7*	5.3	57.9	99.1	2.01	-50.3
O=C(Nc1ccc(Oc2ccccc2)cc1)C1CCCO1 (configuration not stated)	132.4*	2.2	19.8	101.9	1.72	-35.7
O=C(Nc1ccc(F)cc1)C(Sc1nc2ccccc2[nH]1)c1ccccc1 (configuration not stated)	93.0	0.7	13.1	101.6	1.31	7.8
CC(=O)OCC(=O)[C@@]12OC3(CCCC3)O[C@@H]1C[C@H]1[C@@H]3CCC4=CC(=O)C=C[C@]4(C)[C@@]3(F)[C@@H](O)C[C@@]12C	128.7*	-1.4	60.5	103.3	0.47	-31.5
CCCSc1ncnc2c1oc1ccccc12	117.9	12.0	-3.5	91.3	1.47	-19.6
Cc1ccc(-c2nc(NCc3ccco3)n(S(C)(=O)=O)n2)cc1	144.0*	-9.1	18.7	113.9	2.83	-50.9
Cc1sc(NC(=O)c2ccc(F)cc2)c(CN2CCCCCC2)c1C	131.2*	-15.2	46.2	122.5	1.35	-34.2
COc1ccc(C2C(C(C)=O)=C(O)C(=O)N2c2ccc(Br)cn2)cc1 (configuration not stated)	107.9	-36.2	42.7	133.6*	1.29	-8.9
COc1cc(OC)c(OC)cc1CN1CCN(Cc2cccn2C)CC1	96.6	-15.7	-1.7	109.0	0.9	3.7
CCc1c(C)sc(NC(=O)C2CC2c2ccccc2)c1C(N)=O (configuration not stated)	107.1	-33.2	3.7	134.1*	1.49	-7.7
COc1ccc(S(=O)(=O)N2CCC(C(=O)N3CCCCC3)CC2)cc1Cl	98.8	7.5	-6.1	95.1	1.13	1.2
O=C1CC(c2ccccc2)CC(O)=C1C=Nc1ccc(O)cc1 (configuration not stated)	132.3*	0.5	-1.8	108.2	1.63	-34.7
Cc1cc(C(=O)CSc2nnnn2C)c(C)n1-c1cccc(F)c1	131.3*	5.2	111.1	98.5	4.76*	-34.1
OCCC#Cc1ccc(CN2CCN(C3CCCCC3)C(CCO)C2)cc1 (configuration not stated)	104.5	4.3	18.8	101.3	1.12	-7.3
